Source: PubChem BioAssay (Broad Institute)
Shown are actives, neighbours in structure and some others; about 5.9% of the full set was active somewhere.
T cruzi growth-1 – T. cruzi intracellular proliferation inhibitors, primary screen, cell-based, beta-gal Tulahuen parasites, NIH3T3 host, luminescence; 77,000 tested, 5.9% active; AID 624255, 2012; inhibition, % at 8.34 µM; T. cruzi beta-gal in NIH3T3, GalScreen luminescence, 90 h;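 active = mean inhibition above about 93%, with at least 55% of replicates each passing it, limit read from the data, passing the limit was not always enough; inconclusive = only one of those two conditions holds; inactive = neither condition holds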
KDM4C inh – inhibitors of GASC-1 (KDM4C) histone demethylase, primary screen, biochemical, single concentration HTS | Lysine-specific demethylase 4C (Homo sapiens), Q9H3R0 | GST-KDM4C 2-372, H3K9me3 peptide, LANCE TR-FRET | inhibition, % at 12.5 µM | 96,000 tested, 0.15% active | AID 720574, 2013;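 active = mean replicate inhibition above about 25%, with at least 55% of replicates also reaching it, limit read from the data, passing the limit was not always enough; inconclusive = only one of those two conditions met; inactive = neither condition met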
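reagent = H3K9me3 peptide substrate, Fe(II), 2-oxoglutarate | system = GST-tagged GASC-1 (JMJD2C) catalytic fragment, aa 2-372 | amount = enzyme final amount 10 nM | read-out = Fall in 671/618 emission ratio as inhibition | medium = HEPES buffer, pH 7.5, plus ascorbate | schedule = 30 min reaction, 60 min detection, RT | measured by = LANCE TR-FRET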
IDH1 mut inh – inhibitors of IDH1 R132H reductase, primary screen, biochemical, plate reader, single point. Isocitrate dehydrogenase [NADP] cytoplasmic (Homo sapiens), O75874. diaphorase/resazurin fluorescence, 60 min. inhibition, % at 10 µM. 70,000 tested, 0.18% active; in the data active = inhibition above about 34%; inconclusive = no clear call, values can overlap the other calls; inactive = below about 11%
Target sequence (O75874 whole entry R132H): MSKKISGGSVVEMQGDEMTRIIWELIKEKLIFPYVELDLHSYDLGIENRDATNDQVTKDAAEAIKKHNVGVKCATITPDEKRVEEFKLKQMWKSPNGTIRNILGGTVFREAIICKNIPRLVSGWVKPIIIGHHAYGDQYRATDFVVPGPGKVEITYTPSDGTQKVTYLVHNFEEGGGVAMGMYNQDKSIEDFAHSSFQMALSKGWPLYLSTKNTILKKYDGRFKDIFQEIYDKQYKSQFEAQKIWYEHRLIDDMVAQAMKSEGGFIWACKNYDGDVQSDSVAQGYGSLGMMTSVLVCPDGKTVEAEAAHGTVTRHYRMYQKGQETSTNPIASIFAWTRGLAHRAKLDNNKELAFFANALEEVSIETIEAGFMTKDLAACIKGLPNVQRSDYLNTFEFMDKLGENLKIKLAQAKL
Pf Dd2 inh – P. falciparum Dd2 growth inhibitors, primary screen, SYBR Green fluorescence, single dose replicates; activity change, % at 10 µM; 72 h; stronger effect = lower value; 94,000 tested, 2.3% active; in the data active = activity change below about -80%; inconclusive = no clear call, values can overlap the other calls
T cruzi growth-2 – T. cruzi intracellular proliferation inhibitors, confirmation, cell-based, NIH3T3 host, beta-gal parasite, luminescence, cherry-pick; inhibition, % at 8.35 µM; shares compounds with T cruzi growth-1; 5,600 tested, 72% active; T. cruzi beta-gal in NIH3T3, GalScreen luminescence, 90 h; AID 651739, 2012;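 active = mean replicate inhibition above about 95% and at least 55% of replicates individually reaching it, limit read from the data; inconclusive = only one of the two criteria is met; inactive = neither criterion is met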
T cruzi growth-3 – inhibitors of intracellular T. cruzi replication, confirmation, NIH3T3 host cells, beta-gal parasites, cherry-pick, set 2 | shares compounds with T cruzi growth-1 | T. cruzi beta-gal in NIH3T3, GalScreen luminescence, 90 h | inhibition, % at 2.09 µM | 5,600 tested, 21% active;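 active = mean inhibition above about 95%, with at least 55% of replicates also reaching it, limit read from the data; inconclusive = meets just one of the two conditions; inactive = meets neither condition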
3T3 cytotox – cytotoxicity in mouse NIH/3T3 fibroblasts, confirmation, cytotoxicity control for T. cruzi proliferation inhibitor project, cell-based, cherry-pick, single point. NIH/3T3 viability, CellTiter-Glo ATP luminescence, 90 h. AID 651742, 2012. shares compounds with T cruzi growth-1. cytotoxicity (signal decrease), % at 8.35 µM. 5,600 tested, 14% active;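 active = mean signal decrease across replicates above about 35% based on untreated-well scatter, with enough replicates individually passing, limit read from the data; inconclusive = no rule stated though some were filed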
NIH3T3 tox 2 – NIH/3T3 fibroblast cytotoxicity, confirmation, cytotoxicity control, cell-based, cherry-pick, single point, set 2; inhibition, % at 24.9 µM; AID 651744, 2012; shares compounds with T cruzi growth-1; 5,600 tested, 56% active; NIH/3T3 viability, CellTiter-Glo ATP luminescence, 90 h;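 active = mean loss of cell viability signal at or above a set limit, and enough replicates individually reaching it; inconclusive = meets only the mean limit or only the replicate share; inactive = meets neither condition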
Large screens that a line does not name were inactive (follow-up assays come after a bar, where shown).

C[C@H]1CN([C@@H](C)CO)C(=O)c2cccc(N(C)C)c2O[C@@H]1CN(C)C(=O)Nc1ccc(C(F)(F)F)cc1	none
COCC#Cc1ccc([C@H]2[C@H](CO)N3CCCCN(S(=O)(=O)c4cccc(OC)c4)C[C@@H]23)cc1	T cruzi growth-1 108 (no result: IDH1 mut inh) | T cruzi growth-2 97 | T cruzi growth-3 inactive | 3T3 cytotox inactive | NIH3T3 tox 2 inconclusive
COc1ccc(C#Cc2ccc([C@@H]3[C@H]4CN(C(=O)Nc5ccccc5)CCCCN4[C@H]3CO)cc2)cc1	T cruzi growth-1 106 (no result: IDH1 mut inh) | T cruzi growth-2 inactive | T cruzi growth-3 inactive | 3T3 cytotox 94 | NIH3T3 tox 2 106
C/C=C/c1ccc2c(c1)O[C@@H](CN(C)C(=O)Nc1cccc(F)c1)[C@H](C)CN([C@@H](C)CO)S2(=O)=O	T cruzi growth-1 96.6 | T cruzi growth-2 inactive | T cruzi growth-3 inactive | 3T3 cytotox inactive | NIH3T3 tox 2 62.9
CCCC#Cc1ccc2c(c1)O[C@@H](CN(C)C(=O)c1ccccc1F)[C@H](C)CN([C@@H](C)CO)S2(=O)=O	T cruzi growth-1 111.8, Pf Dd2 inh -81.2 | T cruzi growth-2 103.5 | T cruzi growth-3 inactive | 3T3 cytotox inactive | NIH3T3 tox 2 84.9
O=C(CN1C2=NCCN2c2ccccc21)c1ccc(Cl)cc1Cl	none (no result: T cruzi growth-1, KDM4C inh, Pf Dd2 inh)
O=C(Nc1cccc(F)c1)N1CCCCN2[C@@H](CO)[C@H](c3ccc(-c4ccccc4F)cc3)[C@@H]2C1	T cruzi growth-1 109.8 (no result: IDH1 mut inh) | T cruzi growth-2 99.1 | T cruzi growth-3 inactive | 3T3 cytotox 81.8 | NIH3T3 tox 2 106.6
COC(=O)c1ccc(Cl)c(NC(=O)CN(c2cccc(Cl)c2)S(C)(=O)=O)c1	none (no result: T cruzi growth-1, KDM4C inh, Pf Dd2 inh)
O=[N+]([O-])c1ccc(N2CCN(S(=O)(=O)c3ccc(F)cc3)CC2)cc1NCc1cccnc1	none (no result: T cruzi growth-1, KDM4C inh, Pf Dd2 inh)
C[C@H](CO)N1C[C@H](C)[C@@H](CN(C)Cc2ccc3c(c2)OCO3)Oc2ccc(NC(=O)C3CCCCC3)cc2CC1=O	T cruzi growth-1 100 | T cruzi growth-2 103 | T cruzi growth-3 inactive | 3T3 cytotox inactive | NIH3T3 tox 2 28
C[C@@H]1CCCCO[C@@H](CN(C)C(=O)C2CCCCC2)[C@H](C)CN([C@@H](C)CO)C(=O)c2cc(NC(=O)Nc3ccc(C(F)(F)F)cc3)ccc2O1	T cruzi growth-1 120.6 | T cruzi growth-2 97.2 | T cruzi growth-3 108.3 | 3T3 cytotox inactive | NIH3T3 tox 2 inactive
C[C@H](CO)N1C[C@H](C)[C@H](CN(C)C(=O)Nc2ccc(C(F)(F)F)cc2)OCCCC[C@H](C)Oc2ccc(NS(=O)(=O)c3cccs3)cc2C1=O	T cruzi growth-1 97 | T cruzi growth-2 97 | T cruzi growth-3 105 | 3T3 cytotox inactive | NIH3T3 tox 2 inactive
Cc1ccc(S(=O)(=O)N(C)C[C@@H]2OCCCC[C@@H](C)Oc3ccc(NS(=O)(=O)c4ccc(Cl)cc4)cc3C(=O)N([C@H](C)CO)C[C@@H]2C)cc1	none
C[C@H](CO)N1C[C@H](C)[C@H](CN(C)C(=O)C2CCCCC2)Oc2ncc(C#CCc3ccccc3)cc2C1=O	none (no result: IDH1 mut inh)
CCCNC(=O)C[C@H]1CC[C@@H]2[C@H](COC[C@@H](O)CN2Cc2ccccc2F)O1	T cruzi growth-1 96.7 (no result: IDH1 mut inh) | T cruzi growth-2 inactive | T cruzi growth-3 inactive | 3T3 cytotox inactive | NIH3T3 tox 2 inactive
C[C@H]1CCCCO[C@@H](CN(C)Cc2ccc(C(F)(F)F)cc2)[C@@H](C)CN([C@@H](C)CO)C(=O)c2cc(NC(=O)C3CCCCC3)ccc2O1	T cruzi growth-1 inconclusive (no result: IDH1 mut inh) | T cruzi growth-2 98 | T cruzi growth-3 inactive | 3T3 cytotox inactive | NIH3T3 tox 2 26
Cc1cccc(-c2ccc([C@@H]3[C@H]4CN(C(=O)NC(C)C)CCCCN4[C@H]3CO)cc2)c1	none (no result: IDH1 mut inh)
CC(C)(C)[S@](=O)N1Cc2cc(C(=O)NCc3ccncc3)nc(-c3cccc(-c4cccc(C#N)c4)c3)c2[C@@H]1CCO	none
